Assay results as given in ChEMBL document CHEMBL4342502, “Synthesis and Antichlamydial Activity of Molecules Based on Dysregulators of Cylindrical Proteases” (J Med Chem, 2020).
Calls of active or inactive are those of the source. The calls are words filed in the database; no cut-off is given here.

Legend:
[1] = Stability of the compound in simulated gastric fluid at 50 uM and pH 1.2 at 37 degree C measured up to 120 mins by HPLC-ESI/MS analysis; conditions: simulated gi fluid, pH 1.2, 2 h
HaCaT = assay: Cytotoxicity against immortal human HaCaT cells assessed as reduction in cell viability at 50 ug/ml after 24 hrs by CCK-8 assay; type: cell-based
Procedure, shortened: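 HeLa 229 and HaCaT cells in DMEM with 10% FBS and 1% penicillin/streptomycin, 37 °C, 5% CO2, seeded at 5000 cells/well. Next day treated with 50 μg/mL in triplicate, with matching DMSO controls. After 24 h, CCK-8 added for 2 h; corrected absorbance read at 450 nm.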

Staphylococcus aureus [2] = assay: Antibacterial activity against Staphylococcus aureus JE2 assessed as bacterial death up to 256 ug/ml measured after 16 hrs by broth microdilution method; type: functional, organism-based
Procedure, shortened: (§1)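 Broth microdilution in Mueller Hinton broth, triplicate. Direct colony suspension at 1.5 x 10^8 CFU/mL diluted to ~10^5 CFU/mL. Serial dilutions made from DMSO stocks at 1 mg/mL; vancomycin positive control, blank medium negative control. Incubated 16 h at optimum temperature. MIC is the lowest concentration without visible growth at 600 nm; mean of triplicate determinations.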

[3] = Hepatic intrinsic clearance in human liver microsomes at 1 ug/ml measured per kg body weight up to 60 mins by LC-MS/MS analysis; type: ADME, Microsome; conditions: 1 h
Escherichia coli [4] = assay: Antibacterial activity against Escherichia coli ATCC 25922 assessed as bacterial growth inhibition at 32 ug/ml measured after 16 hrs by broth microdilution method; type: functional, organism-based
Candida albicans = assay: Antifungal activity against Candida albicans ATCC 90028 assessed as fungal growth inhibition at 32 ug/ml measured after 16 hrs by broth microdilution method; type: functional, organism-based
[5] = Stability of compound in human liver microsomes at 1 ug/ml measured up to 60 mins in absence of NADPH by LC-MS/MS analysis; type: ADME, Microsome; conditions: 1 h
Procedure, shortened: (§2)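 Human liver microsomes (1.0 mg/mL protein) in 100 mM phosphate pH 7.4 with 10 mM MgCl2 and 2 mM NADPH, preincubated 10 min at 37 °C. Reaction started with compound at 1 μg/mL. Sampled at 0, 5, 15, 20, 30, 45 and 60 min and quenched in methanol with internal standard. Controls: no NADPH (negative), testosterone (positive). Analysed by LC-MS/MS, triplicate.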

Pseudomonas aeruginosa = assay: Antibacterial activity against Pseudomonas aeruginosa ATCC 27853 assessed as bacterial growth inhibition at 32 ug/ml measured after 16 hrs by broth microdilution method; type: functional, organism-based
[6] = Stability of compound in mouse pre-heated plasma at 50 uM incubated up to 120 mins by HPLC-ESI/MS analysis; type: ADME, cell-free; conditions: 2 h
Procedure, shortened: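 Compounds from 2.5 mM DMSO stocks incubated at 50 μM final in mouse plasma diluted to 80% with PBS, preheated, 37 °C, shaking. Sampled at 0, 15, 30, 60, 90 and 120 min and quenched with cold acetonitrile. Centrifuged; supernatant analysed by HPLC-ESI-MS. Peak area reported relative to time zero. Enalapril positive control; triplicate.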

Chlamydia trachomatis [7] = assay: Anti-chlamydial activity against Chlamydia trachomatis Serovar LGV-L2 infected in Hep2 cells assessed as inhibition of chlamydial inclusion at 50 ug/ml treated at 8 hrs post infection and measured at 24 hrs post-infection by immunofluorescence assay; type: functional, organism-based
Procedure, shortened: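 HEp-2 cells infected with C. trachomatis serovar L2. Compounds at 50 μg/mL added 8 hpi; inclusion number and size assessed by immunofluorescence at 24 hpi against untreated cells. Cell morphology and viability checked by phase-contrast microscopy.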

Cryptococcus neoformans = assay: Antifungal activity against Cryptococcus neoformans var. grubii H99 ATCC […] as fungal growth inhibition at 32 ug/ml measured after 16 hrs by broth microdilution method; type: functional, organism-based; conditions: var. grubii H99 ATCC 208821
[8] = Intrinsic clearance in human liver microsomes at 1 ug/ml measured per mg protein up to 60 mins by LC-MS/MS analysis; type: ADME, Microsome
Procedure, shortened: as §2

Klebsiella pneumoniae = assay: Antibacterial activity against Klebsiella pneumoniae ATCC 700603 assessed as bacterial growth inhibition at 32 ug/ml measured after 16 hrs by broth microdilution method; type: functional, organism-based
Escherichia coli [9] = assay: Antibacterial activity against Escherichia coli K12 assessed as bacterial death up to 256 ug/ml measured after 16 hrs by broth microdilution method; type: functional, organism-based; conditions: K-12
Procedure, shortened: as §1

Staphylococcus aureus [10] = assay: Antibacterial activity against Staphylococcus aureus JE2 assessed as bacterial growth inhibition at 32 ug/ml measured after 16 hrs by broth microdilution method; type: functional, organism-based
Procedure, shortened: as §1

[11] = Half life in human liver microsomes at 1 ug/ml measured up to 60 mins by LC-MS/MS analysis; type: ADME, Microsome
Procedure, shortened: as §2

Escherichia coli [12] = assay: Antibacterial activity against Escherichia coli K12 assessed as bacterial growth inhibition at 32 ug/ml measured after 16 hrs by broth microdilution method; type: functional, organism-based; conditions: K-12
Procedure, shortened: as §1

Acinetobacter baumannii = assay: Antibacterial activity against Acinetobacter baumannii ATCC 19606 assessed as bacterial growth inhibition at 32 ug/ml measured after 16 hrs by broth microdilution method; type: functional, organism-based; conditions: ATCC 19606 = CIP 70.34 = JCM 6841
[13] = Drug metabolism in human liver microsomes assessed as amount of drug modified at 1 ug/ml […] in presence of NADPH by LC-MS/MS analysis; type: ADME, Microsome; conditions: read-out: Drug metabolism
Chlamydia trachomatis [14] = assay: Anti-chlamydial activity against Chlamydia trachomatis Serovar LGV-L2 infected in Hep2 cells assessed as reduction in chlamydial infectivity by measuring decrease in inclusion forming units at 50 ug/ml treated at 8 hrs post-infection and 24 hrs later re-infecting fresh Hep2 cells monolayer with infected cells and measured at 24 hrs post re-infection by immunofluorescence staining based microscopy analysis; type: functional, organism-based
Procedure, shortened: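 HEp-2 cells in DMEM with 10% FBS, infected with C. trachomatis L2 at MOI 1. Compounds added 8 hpi in triplicate; DMSO stocks at 50 mg/mL. At 24 hpi lysates collected in sucrose storage medium, frozen at −80 °C, and used to infect fresh HEp-2 monolayers in 10-fold dilutions. After 24 h, stained with goat anti-MOMP and Alexa488 secondary. Inclusions counted in 15 fields at 20x; IFU = mean count per field corrected for dilution.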

Staphylococcus aureus [15] = assay: Antibacterial activity against methicillin-resistant Staphylococcus aureus ATCC 43300 assessed as bacterial growth inhibition at 32 ug/ml measured after 16 hrs by broth microdilution method; type: functional, organism-based
[16] = Toxicity in Drosophila melanogaster assessed as survival rate at 0.25 to 1 mM; conditions: 1000 µM
Procedure, shortened: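 Drosophila SMART assay using third-instar larvae (72 ± 4 h) from ST and HB crosses. Larvae exposed in hydrated instant mashed-potato medium at 0.25, 0.5 and 1.0 mM final. Vehicle control: water with 1% Tween-80 and 3% ethanol. Survival of treated groups compared statistically with the vehicle control.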

[17] = target: ATP-dependent Clp protease proteolytic subunit (Escherichia coli (strain K12)) (UniProt P0A6G7); assay: (§3) Activation of recombinant Escherichia coli ClpP assessed as induction of casein degradation at 0.1 to 1 uM using FITC-labelled casein as substrate pretreated with enzyme for 30 mins followed by substrate addition and measured every 3 mins for 3 hrs in absence of AAA+ chaperone by fluorescence based tecan-plate reader assay
Sequence of ATP-dependent Clp protease proteolytic subunit (Escherichia coli (strain K12)) (P0A6G7 whole entry): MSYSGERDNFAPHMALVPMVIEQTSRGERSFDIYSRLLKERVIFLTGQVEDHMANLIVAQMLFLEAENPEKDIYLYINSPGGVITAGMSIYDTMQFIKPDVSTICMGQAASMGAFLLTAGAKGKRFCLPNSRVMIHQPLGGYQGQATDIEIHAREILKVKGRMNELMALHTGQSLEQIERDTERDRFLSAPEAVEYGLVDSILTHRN
Procedure, shortened: (§4)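 Recombinant C-terminal His6-tagged ClpP, expressed in a clpAPX-null E. coli strain and purified (mammalian ClpP without mitochondrial signal, codon-optimized). ClpP at 1 or 0.1 μM (E. coli), 1 μM (human, mouse) or 6 μM (chlamydial ClpP1 and ClpP2) preincubated with compound or DMSO, 30 min, 32 °C, in HEPES pH 7.6/KCl/MgCl2/DTT/glycerol buffer. 20 μM FITC-casein then added. Fluorescence (ex 490/em 525 nm) read every 3 min for 3 h. At least three runs on at least two protein preparations.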

[18] = as §3, with “recombinant mouse C-terminal 6xHis-tagged ClpP expressed in” for “recombinant”, “coli” for “coli ClpP”
Procedure, shortened: as §4

[19] = as §3, with “recombinant human C-terminal 6xHis-tagged ClpP expressed in” for “recombinant”, “coli” for “coli ClpP”
Procedure, shortened: as §4

[20] = Mutagenicity in Drosophila melanogaster somatic cells assessed as frequency of clone formation in HB crosses at 0.25 to 1 mM by SMART assay; type: ADME; conditions: 1000 µM
Procedure, shortened: (§5)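 Drosophila SMART wing-spot assay, ST and HB crosses. Third-instar larvae (72 ± 4 h) placed on hydrated instant mashed potato medium containing compound at 0.25, 0.5 or 1.0 mM final. Negative control: water with 1% Tween-80 and 3% ethanol. Statistics by Frei and Würgler two-sided U test, P≤0.05.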

[21] = Mutagenicity in Drosophila melanogaster somatic cells assessed as frequency of clone formation in ST crosses at 0.25 to 1 mM by SMART assay; type: ADME; conditions: 1000 µM
Procedure, shortened: as §5

Row | Structure (SMILES) | Activity (Staphylococcus aureus [2]) | inhibition (Escherichia coli [4]) | inhibition (Candida albicans) | inhibition (Pseudomonas aeruginosa) | inhibition (Chlamydia trachomatis [7]) | inhibition (Cryptococcus neoformans) | inhibition (Klebsiella pneumoniae) | Activity (Escherichia coli [9]) | inhibition (Staphylococcus aureus [10]) | inhibition (Escherichia coli [12]) | inhibition (Acinetobacter baumannii) | inhibition (Chlamydia trachomatis [14]) | inhibition (Staphylococcus aureus [15]) | other results
1 | CC(C)(C(=O)N1CCN(c2ccc(Cl)c(Cl)c2)CC1)S(=O)(=O)c1ccc(C(F)(F)F)cn1 | inactive | inactive | inactive | inactive | Active | inactive | inactive | inactive | inactive | inactive | inactive | Active | inactive | Stability [1]: Stable; Activity (HaCaT): Non-Toxic; CLH [3]: 874 mL/min/kg; Stability [5]: Stable; Stability [6]: Stable; microsomal CLint at 1 ug/ml ([8]; liver microsomes, read-out: CLH): 112 µL/min/mg; half-life at 1 ug/ml ([11]; liver microsomes): 6.25 min; metabolised at 10 min, 1 ug/ml [13]: 90%
2 | Cc1ccccc1N1CCN(C(=O)C(C)(C)S(=O)(=O)c2ccc(C(F)(F)F)cn2)CC1 | inactive | inactive | inactive | inactive | Active | inactive | inactive | inactive | inactive | inactive | inactive | Active | inactive | –
3 | CC(C)(C(=O)NCCOc1ccccc1Cl)S(=O)(=O)c1ccccc1 | – | inactive | inactive | inactive | inactive | inactive | inactive | – | inactive | inactive | inactive | – | inactive | Activity [16]: Non-Toxic
4 | CC(C)(C(=O)NCCOc1ccccc1)S(=O)(=O)c1ccc(C(F)(F)F)cn1 | inactive | inactive | inactive | inactive | Active | inactive | inactive | inactive | inactive | inactive | inactive | Active | inactive | CLH [3]: 1460 mL/min/kg; Stability [5]: Stable; microsomal intrinsic clearance ([8]; microsomes, 1 h): 185.6 µL/min; t1/2 ([11]; microsomes, 1 h): 3.73 min; metabolised at 10 min, 1 ug/ml [13]: 90%
5 | CC(C)(C(=O)NCCSc1ccc(Cl)cc1)S(=O)(=O)c1ccccc1 | – | inactive | inactive | inactive | inactive | inactive | inactive | – | inactive | inactive | inactive | – | inactive | Activity [17]: inactive; Activity [18]: Not Active; Activity [19]: Not Active
6 | CC(C)(C(=O)NCCSc1ccccc1Cl)S(=O)(=O)c1ccccc1 | – | – | – | – | inactive | – | – | – | – | – | – | – | – | Activity [17]: inactive; Activity [18]: Not Active; Activity [19]: Not Active
7 | CC(C)(C(=O)N1CCN(Cc2cccc(Cl)c2)CC1)S(=O)(=O)c1ccc(C(F)(F)F)cn1 | – | inactive | inactive | inactive | Active | inactive | inactive | – | inactive | inactive | inactive | Active | inactive | Activity [20]: Non-Toxic; Activity [21]: Non-Toxic; Activity [16]: Non-Toxic
8 | Cc1ccc(CN2CCN(C(=O)C(C)(C)S(=O)(=O)c3ccc(C(F)(F)F)cn3)CC2)cc1 | inactive | inactive | inactive | inactive | Active | inactive | inactive | inactive | inactive | inactive | inactive | – | inactive | Activity (HaCaT): Non-Toxic
